The text below walks through data of ChEMBL document CHEMBL4513216, “Probing the Open Global Health Chemical Diversity Library for Multistage-Active Starting Points for Next-Generation Antimalarials” (ACS Infect Dis, 2020).

The data set can be described thus: Toxicity liver stage against HepG2, at 10uM. Set-up: test concentration 10 uM, cell line HepG2-A16-CD81EGFP. It is filed as cell-based. The conditions noted are these: human, HepG2-A16-CD81EGFP cells; read-out: INHIBITION
The method in brief:
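Uninfected HepG2-A16-CD81EGFP cells, 3 × 10^3 per well, 1536-well, plated on prespotted compound at 10 μM final, parasite-free screening media added to match infected plates; puromycin 10 μM positive, DMSO 0.5% negative; run in parallel with 48 h PbLuc assay at 37 °C, 5% CO2; viability by CellTiter-Glo luminescence, normalized to controls.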
On to `CC(=O)Nc1ccc(CNCC(O)c2ccccc2)cc1` (stereo not given), for which the cytotoxicity at 10 µM is -10.1%.
For `CC(COc1ccc(F)cc1F)NC(=O)NCCN1CCOCC1` (stereo not given) the value was -10.9%; for `CN1CCC(Cc2noc(-c3cccc4c3OCC4)n2)CC1`, -4.71%; for `Cc1cc(CN2CCN(CCOc3cccc(C#N)c3)CC2)no1`, -11.6%.
As to `O=C(C1CC1)N1CC[C@H]2C(=O)N(c3ccsc3)CCO[C@H]2C1`, the cytotoxicity at 10 µM was 9.85%.
As to `CCOC(=O)Cn1c(=O)c(OCC)nc2cnccc21`, the cytotoxicity at 10 µM was found to be 4.25%.
As for `CCc1c(C)sc(NC(=O)CN2CCN(CC)CC2)c1C(=O)OC`, the cytotoxicity at 10 µM is -11.1%.
With `O=C(Nc1cccc(OCC(F)F)n1)c1ccncc1` the figure was -6.02%.
With `CCc1nc(C2CCCN2C(=O)c2cc(Cl)c[nH]2)no1` (stereo not given) the figure was -12.2%; with `Cc1noc(C)c1CN(C)C(=O)c1ccc2c(c1O)OC(C)(C)C2`, -2.92%; with `COc1ccccc1C1(CNCc2ccc(C#N)cc2)CCOCC1`, 7.62%.
With `COCCC1COC2(CCN(C(=O)C3CCC3)CC2)C1` (stereo not given) the figure was 8.25%; with `CCC1(CC)CC(=O)N(CC(O)c2ccc(Cl)cc2)C1=O` (stereo not given), 4.06%; with `CCc1cc(=O)n(CC(=O)N2CCCC2)c(-c2cccc(F)c2)n1`, 6.75%.
As for `CO[C@@H]1c2ccccc2C2(CCN(C(=O)CNC(=O)C(C)C)CC2)[C@H]1O`, the cytotoxicity at 10 µM is -3.26%.
For `CN1CC(=O)N(c2cccc(F)c2)CC12CCN(Cc1ccncc1)C2` (stereo not given) the value was 5.69%; for `O=C(C1CC1)N1CCC2(CCN(Cc3cccc(F)c3)CC2)CC1`, -4.07%; for `CCc1cccc(N2CCC(NC(=O)CCNC(N)=O)CC2)c1`, -12.5%.
With `CC(C)c1ocnc1C(=O)N1CCC(=O)Nc2cccnc21` the figure was 1.15%; with `Cc1ccc(OC2(C(=O)O)CCN(C(=O)c3cccc(F)c3)CC2)cn1`, 2.91%; with `CCS(=O)(=O)N1CCC(NC(=O)c2cc(C)ccc2O)CC1`, -8.92%.
With `CC(=O)N1CCN(C(=O)CN2CCN(c3cccc(C)c3)CC2)CC1`, the cytotoxicity at 10 µM is -1.75%.
With `Cc1cnn(CC2CCCN2C(=O)c2cnc3n[nH]c(C)c3c2)c1` (stereo not given) the figure was 8.73%; with `Cc1nn(C)c(N2CCOCC2)c1CNCc1nccs1`, -6.33%; with `CCc1nc2ccccc2n1C(CC)C(=O)N(C)Cc1noc(C)n1` (stereo not given), 2.23%.
As to `O=C(c1ccccn1)N1CCCC(c2cc(C(F)F)n3ncnc3n2)C1` (stereo not given), the cytotoxicity at 10 µM was -1.74%.
Take `Cc1csc(C2CCCCN2C(=O)c2cc(Cl)c[nH]2)n1` (stereo not given): the cytotoxicity at 10 µM was -6.73%.
With `CCN(Cc1ccoc1)C(=O)c1cc(S(N)(=O)=O)c(C)o1` the figure was -2.98%; with `Cc1nsc(N2CCCN(C(=O)NCc3cc(C)on3)CC2)n1`, -1.63%.
Take `O=C(c1ccccc1F)N1CC(c2nc(C3CC3)no2)C1`: the cytotoxicity at 10 µM is -0.478%.
For `CCN(Cc1cn(C)nc1-c1ccc2c(c1)OCCO2)CC1CCCO1` (stereo not given) the value was 2.85%; for `CNC(=O)[C@H]1C[C@H]2OCC[C@H]2N(CC2CC2)C1`, 4.17%; for `Cn1cccc1C(=O)N1CC[C@H]2[C@H]1CCN2CC1CCOCC1`, -4.81%.
With `Cc1noc(C)c1CN1C[C@@H]2C[C@H](C(=O)NCC3CC3)N(C)[C@@H]2C1` the figure was -1.24%.
As to `COc1cc(N2C[C@@H](C)[C@](O)(C3CC3)C2)ncn1`, the cytotoxicity at 10 µM was -0.714%.
With `NC(=O)N1CC[C@H](O)[C@@H]1Cc1ccccc1` the figure was 3.32%; with `CC(=O)N1CCCCC1c1cc(CO)[nH]n1` (stereo not given), -0.671%.
With `CCCNC(=O)C[C@@H]1CCN(C(=O)c2cccnc2)C[C@@H]1CC` the figure was -0.171%.
With `O=C(NCc1ccco1)[C@H]1C[C@@H]2CCN(c3ccncn3)C[C@@H]2O1` the figure was -9.58%; with `c1ccc(N2CCC3(CCCN(c4ncccn4)C3)C2)nc1` (stereo not given), -133%; with `CC1=CC[C@@H]2CN(C(=O)c3ccc(-c4cc[nH]n4)cc3)C[C@@H]2C1`, 5.15%.
Turning to `Cc1cccnc1CN1CCN(C(=O)c2ccn(C(C)(C)C)c2)CC1`, the cytotoxicity at 10 µM is 11%.
With `Cc1noc(C)c1CNC(=O)Nc1ccc(N2CCOC2=O)cc1` the figure was -2.93%; with `Cc1ccc(C(=O)Nc2cn[nH]c2)cc1C`, 0.762%.
For the compound `CCn1cc(CN2CCC(C3CCN(C)CC3)CC2)cc1C#N`, the cytotoxicity at 10 µM is -0.0399%.
Take `CCOc1cc(CNCCCn2ccnc2)cc(Cl)c1OC`: the cytotoxicity at 10 µM was -5.21%.
Consider `N#Cc1ccc(N2CCN(c3cnccn3)CC2)cc1C(F)(F)F`, for which the cytotoxicity at 10 µM was 38.6%.
For `COCc1nc(C(=O)N2CCCCC2Cn2cccn2)cs1` (stereo not given) the value was -19.1%; for `CCCn1cc(C(=O)NC2CCN(CC(=O)NC3CC3)CC2)c(C)n1`, 2.29%; for `CNC(=O)CN1CCOCC2(C1)CN(Cc1csnn1)CCO2` (stereo not given), -89.3%.
Regarding `CC(C)c1nc(CNc2ccc(CNS(C)(=O)=O)cc2)cs1`, the cytotoxicity at 10 µM worked out at 3.82%.
With `Cc1cc(C)n(CCN2CCOC(CNc3cccnn3)C2)n1` (stereo not given) the figure was -3.2%; with `COc1ncccc1CNCc1c(C(C)C)nn(C)c1OC`, -1.68%; with `CS(=O)(=O)NCC1CCCN(C(=O)c2cccc(F)c2)C1` (stereo not given), -6.93%.
With `O=C(c1cncs1)N1CCOCC(Cc2ccccn2)C1` (stereo not given) the figure was 0.105%.
With `CN(C)c1ccccc1C(=O)N1C[C@@H](CN2CCC(O)CC2)[C@@H](CO)C1` the figure was 3.11%; with `Cc1cccc(C(=O)NC2CCN(c3cnn(C)c3)C2=O)n1` (stereo not given), 3.48%; with `CNC(=O)[C@H]1C[C@@H]2CN(Cc3csc(C)n3)C[C@@H]2N1S(C)(=O)=O`, -3.78%.
As for `Cc1cccc(NC2CCN(C(=O)Nc3ccccn3)CC2)n1`, the cytotoxicity at 10 µM is -7.92%.
With `COc1ccc(CNC(=O)C2(C#N)CCCC2)cc1` the figure was -17.7%.
For `O=c1oc(-c2cccs2)nn1CC(O)c1ccc2c(c1)CCC2` (stereo not given) the value was 5.33%; for `Cc1[nH]c2nc(CNc3cccc(Cl)c3)nn2c(=O)c1C`, 0.0924%.
For `CN(C)C(=O)N1CCCn2nc(CNC(=O)CCc3ccsc3)cc2C1` the value was -1.77%; for `CN(C)CCNc1ccc(-c2nc(-c3ccccc3F)no2)cn1`, 9.34%.
`CC(C)S(=O)(=O)NCC1CCCN(C(=O)c2ccc(F)cc2)C1` (stereo not given): the cytotoxicity at 10 µM was found to be 4.68%.
With `c1cnn(CC2CN(Cc3nnc(C4CC4)o3)CCO2)c1` (stereo not given) the figure was -5.09%; with `COCCN(Cc1cccnc1)S(=O)(=O)c1ccc(F)cc1C`, -5.06%.
For `Cc1ccccc1N1CCN(C2CCCN(C(=O)CCC(C)C)C2)CC1` (stereo not given) the value was -5.95%.
For `CC(c1nc(C2CC2)no1)N1CCN(Cc2nnc(C3CC3)o2)CC1` (stereo not given) the value was 7.7%.
For the compound `Cc1csc(CNC(=O)N2CCN(Cc3ccco3)CC2)n1`, the cytotoxicity at 10 µM was 0.702%.
With `COc1ccnc(CNc2cc(C3CC3)ncn2)c1` the figure was -7.64%; with `CCc1nc(C(=O)N(CC)CC(=O)Nc2cc(Cl)ccc2C)c[nH]1`, 8.44%; with `O=C(CC1CC1)N1CCN(Cc2ccncc2)c2ncccc2C1`, 10%.
With `O=C(Nc1ccccc1)[C@H]1O[C@H](CCN2CCNCC2)CC[C@@H]1O` the figure was -7.49%; with `COc1ccc(COCC(O)CNC(=O)c2cccc(OC)c2)cc1` (stereo not given), -9.05%; with `CCOc1ccccc1CNC(=O)N(CC)C(C)c1cccnc1` (stereo not given), -3.64%.
Take `Cn1nc(C(=O)N2CCOCC2)cc1C(=O)Nc1ccc(Cl)cc1Cl`: the cytotoxicity at 10 µM was -7.41%.
With `CN(C)Cc1nn(C)c2c1CN(C(=O)Nc1ccc(F)cc1)C2` the figure was 6.04%.
With `O=C1CCCC2=C1C(c1ccccc1Cl)C1C(=O)NN=C1N2` (stereo not given) the figure was -11.6%; with `O=C(c1cc(=O)c(OCc2ccccc2F)co1)N1CCCC1`, -0.321%; with `Cc1cnc(CCNC(=O)C2CCN(S(=O)(=O)c3ccc(F)cc3)C2)s1` (stereo not given), 2.56%.
For `O=C(NCCC1CCCO1)c1ccccc1N1CCOCC1` (stereo not given) the value was -10.8%.
On to `Cc1ccccc1C(=O)Nc1cnn(CCN2CCOCC2)c1`, for which the cytotoxicity at 10 µM was -11.7%.
As for `c1cc(CNCc2ccc(Cn3cncn3)cc2)c2c(c1)OCCO2`, the cytotoxicity at 10 µM was found to be 0.585%.
For `Cc1nn(C)c(C)c1CC(=O)NCc1cccnc1OC1CCCC1`, the cytotoxicity at 10 µM is -0.527%.
With `CN1CCCCC[C@@H]2[C@@H]1[C@H](c1ccccc1)CN2C(=O)c1cccnc1` the figure was -24.4%.
With `CCOC(=O)CSc1nnc(C(N)CC(C)C)o1` (stereo not given) the figure was -8.32%.
For `CCc1ncc(C(=O)N(C)C(C)c2ccc3c(c2)OCCO3)cn1` (stereo not given) the value was -2.96%; for `CCn1cc(-n2cc3nc(N4CCC(O)CC4)[nH]cc-3c2=O)cn1`, 5.01%; for `COCc1ccccc1NCc1csc(NC(C)=O)n1`, -1.36%.
With `O=C(O)c1cc(-c2ccoc2)cc(S(=O)(=O)N2CCSCC2)c1`, the cytotoxicity at 10 µM was 0.49%.
For `CN(C)C(=O)C1CCN(Cc2csc(C(C)(C)C)n2)CC1` the value was -23%.
For `Cn1nccc1C(=O)N1CCOC(Cc2cccc(C(F)(F)F)c2)C1` (stereo not given) the value was 5.52%.
With `COc1ccc2c(c1)OCC(CNC(=O)c1cc[nH]c1C)C2` (stereo not given) the figure was 3.34%; with `CS(=O)(=O)c1cc(Cl)cnc1C1CCN(C(=O)C2CC2)CC1`, 8.21%.
